Test results taken from article PMC2246419 (EMBO Reports, 2008).

Tests used:
p110α = p110α (Bos taurus, UniProt P32871); experiment: In vitro lipid kinase assay, GST-p110α; format: biochemical
type IIγ PtdInsP kinase = molecular target: T1, type IIγ PtdInsP kinase (Homo sapiens, UniProt Q8TBX8); experiment: In vitro lipid kinase assay, type IIγ PtdInsP kinase; format: biochemical; settings: even at 10 μM; data not shown
T1 sequence (Q8TBX8 1-421): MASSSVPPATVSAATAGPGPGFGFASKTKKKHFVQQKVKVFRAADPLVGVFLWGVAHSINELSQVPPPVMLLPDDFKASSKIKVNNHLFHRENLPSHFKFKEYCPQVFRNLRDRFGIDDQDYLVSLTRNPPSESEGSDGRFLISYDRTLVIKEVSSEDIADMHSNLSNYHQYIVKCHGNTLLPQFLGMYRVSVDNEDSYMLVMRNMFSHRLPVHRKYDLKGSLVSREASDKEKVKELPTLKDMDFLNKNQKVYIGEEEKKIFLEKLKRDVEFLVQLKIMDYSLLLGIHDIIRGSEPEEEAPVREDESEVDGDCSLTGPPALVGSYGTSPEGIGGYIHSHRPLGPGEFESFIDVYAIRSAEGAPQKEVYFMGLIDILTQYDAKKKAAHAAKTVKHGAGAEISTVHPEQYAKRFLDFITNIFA

type Iα PtdInsP kinase = experiment: In vitro lipid kinase assay, type Iα PtdInsP kinase; format: biochemical, mouse
NIH3T3 cells [1] = experiment: In vivo measurement of phosphoinositide levels in 32P-labelled cells; format: cell-based, mouse; settings: 800 nM
[2] = test system: PKB Ser 473 phosphorylation in NIH3T3 cells; experiment: Western blot of serum-stimulated PKB Ser 473 phosphorylation; format: cell-based, mouse
NIH3T3 cells [3] = experiment: Cell division and growth curves; format: cell-based, mouse; settings: 800 nM
ecotropic MLV retrovirus = experiment: Viral production assay; format: cell-based, human; settings: 800 nM, TEFLY Mo producer cells
NIH3T3 cells [4] = experiment: Lysotracker staining of swollen vesicles; format: cell-based, mouse; settings: 800 nM 3 h, Lysotracker Red DND-99
How it was run: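 NIH3T3 cells were exposed to test compound at 800 nM for 3 h. Lysotracker Red DND-99 (100 nM) was added to the medium for the final 0.5 h, and the acidotropic dye was imaged in the enlarged vesicles.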

p110α, sequence (P32871 whole entry): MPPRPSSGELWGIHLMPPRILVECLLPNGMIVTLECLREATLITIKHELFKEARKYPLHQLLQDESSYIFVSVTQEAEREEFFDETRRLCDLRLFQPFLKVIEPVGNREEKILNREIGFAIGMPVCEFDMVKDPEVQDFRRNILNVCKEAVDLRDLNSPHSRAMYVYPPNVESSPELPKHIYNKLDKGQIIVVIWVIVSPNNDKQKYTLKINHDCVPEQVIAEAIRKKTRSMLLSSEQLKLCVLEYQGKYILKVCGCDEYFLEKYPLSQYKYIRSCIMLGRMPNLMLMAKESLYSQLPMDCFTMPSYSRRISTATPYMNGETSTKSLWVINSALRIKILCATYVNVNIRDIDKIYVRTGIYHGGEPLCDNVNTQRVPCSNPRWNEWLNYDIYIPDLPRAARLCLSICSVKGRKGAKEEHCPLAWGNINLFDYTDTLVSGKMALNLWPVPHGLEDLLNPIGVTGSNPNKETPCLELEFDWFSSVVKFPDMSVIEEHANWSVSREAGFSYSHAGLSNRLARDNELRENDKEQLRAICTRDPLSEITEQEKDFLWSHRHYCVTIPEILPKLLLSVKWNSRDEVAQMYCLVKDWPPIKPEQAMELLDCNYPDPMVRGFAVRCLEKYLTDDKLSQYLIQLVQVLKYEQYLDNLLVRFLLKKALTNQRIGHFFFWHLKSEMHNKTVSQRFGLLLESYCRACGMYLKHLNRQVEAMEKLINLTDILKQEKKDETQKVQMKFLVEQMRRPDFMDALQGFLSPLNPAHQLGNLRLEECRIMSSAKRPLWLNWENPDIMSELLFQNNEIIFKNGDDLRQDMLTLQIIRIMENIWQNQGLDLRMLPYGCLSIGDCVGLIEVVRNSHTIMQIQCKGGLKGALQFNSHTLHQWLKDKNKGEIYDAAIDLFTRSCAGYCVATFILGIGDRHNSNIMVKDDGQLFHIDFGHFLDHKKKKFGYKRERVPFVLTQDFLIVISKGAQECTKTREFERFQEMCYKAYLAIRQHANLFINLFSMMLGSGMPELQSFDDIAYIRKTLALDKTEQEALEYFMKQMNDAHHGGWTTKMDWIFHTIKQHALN

IC50 (p110α; p110α IC50, 50 μM ATP, 100 μM PtdIns substrate) [µM] | p110α IC50 fold higher than for PIKfyve (p110α; same assay conditions) [fold] | Inhibition of type IIγ PtdInsP kinase (type IIγ PtdInsP kinase) | type Iα PtdInsP kinase IC50 fold greater than against PIKfyve (type Iα PtdInsP kinase) | IC50 (type Iα PtdInsP kinase; read-out: type Iα PtdInsP kinase IC50, mouse enzyme, data not shown) [µM] | SMILES | Decrease of PtdIns(3,5)P2 production (NIH3T3 cells [1]) [%] | Decrease of PtdIns(4,5)P2 (NIH3T3 cells [1]) | Effect on all other phosphoinositides identified (NIH3T3 cells [1]) | Effect on PKB Ser 473 phosphorylation ([2]; 800 nM) | Effect on cell division (NIH3T3 cells [3]) | Reduction of virus released into the medium (ecotropic MLV retrovirus) [%] | Acidification of swollen vesicles (NIH3T3 cells [4]) | Effect on serum-stimulated phosphorylation of PKB ([2]; increasing concentrations)
3 | ~100 | did not inhibit | around 100 fold | > 2 | Nc1ccc(C(=O)Nc2cccc(-c3nc(N4CCOCC4)c4oc5ncccc5c4n3)c2)cn1 [YM201636] | 80 | around 20% | remained largely unaltered | no influence | does not inhibit cell division | 80 | poorly acidified | –
– | – | – | – | – | Oc1cccc(-c2nc(N3CCOCC3)c3oc4ncccc4c3n2)c1 [YM211103] | – | – | – | – | – | – | – | decreased
